In the library only some 2.3% were active in any assay of this set; here they are far more common.
HSP90 inh: HSP90 inhibitors, primary screen, cell lysate, luminescence; inhibition, % at 5.6 µM; 290,000 tested, 0.91% active; Heat shock protein HSP 90 (rabbit reticulocyte lysate; luciferase refolding); Rabbit reticulocyte lysate, luciferase refolding luminescence, 3 h; AID 1789, 2009;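 active = inhibition above the screen-wide mean plus 3 SD, computed separately per campaign, cut at about 16% in these data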;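 also: 0% = DMSO wells and 100% = 60 µM geldanamycin wells; inhibitors lower the luminescence because luciferase stays unfolded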
STAT3 inh: IL-6 driven STAT3 reporter inhibitors, primary screen, U3A cells, luciferase, luminescence, MLSCN library. IL-6 STAT3-luciferase reporter; host cell line lacks STAT1. inhibition, % at 5.5 µM. 190,000 tested, 0.89% active;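 active = inhibition above the mean inhibition across all screened compounds plus 3 SD, cut at about 44% in these data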;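 also: 0% = DMSO only wells and 100% = 100 µM nifuroxazide control wells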
STAT3 activator: IL-6 driven STAT3 reporter potentiators, primary screen, U3A cells, luciferase, luminescence, MLSCN library | activation (% of control), % at 5.6 µM | IL-6 STAT3-luciferase reporter; 100% = signal with IL-6 EC80 alone | AID 871, 2007 | 190,000 tested, 0.91% active;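 active = activation above the screen-wide mean of compound activation plus 3 SD, cut at about 130% in these data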;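 also: 0% = background luminescence of wells with medium and substrate only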
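Detection: reporter luminescence signal / Assay system: STAT1-lacking human U3A cells, STAT3 luciferase reporter / Incubation: compound pre-incubation 1 h before IL-6, then 6 h stimulation at 37 °C / Control set: IL-6-only high control / Read-out: % activation relative to IL-6 control / Probe or stimulus: Interleukin-6, 33 ng/mL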
PPC-1+TRAIL kill: compounds killing PPC-1 cancer cells with TRAIL present, primary screen, TRAIL potentiator project, ATPLite luminescence, uHTS. 220,000 tested, 0.41% active. cell killing (% activity), % at 4 µM or 5 µM. PPC-1 cells + TRAIL, ATPLite viability luminescence. AID 1443, 2008;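 active = cell killing above 50% in the first pass at 4 µM, then a duplicate retest at 5 µM averaging 50% or more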;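 also: plate controls were cells with TRAIL plus DMSO for no effect and medium-only wells lacking cells for full effect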
STAT1 blocker: STAT1 signaling inhibitors, primary screen, cell-based, HTS, luciferase reporter | inhibition, % at 5.5 µM | NIH 3T3 STAT1-luciferase reporter, IFN-gamma, luminescence | 200,000 tested, 0.35% active;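 active = inhibition above a set limit, the mean inhibition across all tested compounds plus 3 SD, cut at about 34% in these data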;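 also: 0% = IFN-gamma with DMSO and 100% = IFN-gamma with 300 µM nifuroxazide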
TRAIL sens C8: viability loss with TRAIL in NB7+C8 cells, primary screen, TRAIL sensitizer project, cell-based, ATPlite luminescence; 360,000 tested, 1% active; inhibition (viability loss, TRAIL sensitization), % at 10 µM; AID 624354, 2012;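 active = compounds causing at least 50% loss of cell viability in the single-dose screen, relative to plate controls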
PPC-1 tox: cytotoxicity in PPC-1 cells, confirmation, cytotoxicity control for TRAIL apoptosis potentiator project, cell-based, ATP content luminescence; AID 1447, 2008; PPC-1 viability, ATPlite luminescence, overnight; shares compounds with PPC-1+TRAIL kill; cytotoxicity, % at 5 µM; 1,200 tested, 50% active;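 active = reconfirmed compounds whose average cytotoxicity reaches 50% or more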;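 also: 0% = DMSO-treated cells and 100% = wells holding medium but no cells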
* marks the source's active call; other numbers are inactive results; · = no result given.

SMILES	HSP90 inh	STAT3 inh	STAT3 activator	PPC-1+TRAIL kill	STAT1 blocker	TRAIL sens C8	PPC-1 tox
Cc1ccc([N+](=O)[O-])cc1S(=O)(=O)NCCc1c(C)[nH]c2ccccc12	-1.2	13.0	91.8	0.9	-0.9	4.6	·
Cn1c(/C=C/c2ccccc2)nc2ccccc21	14.3	89.4*	25.9	80.5*	74.9*	82.8*	81.7*
O=C(CCc1ccc(O)cc1)NN=Cc1ccc2c(c1)OCO2	·	·	·	·	·	14.3	·
Cc1nc2ccc(NC(=O)Cc3ccsc3)cc2s1	6.7	-13.7	111.7	7.5	-18.0	22.4	10.2
O=C(/C=C/c1ccc(Br)cc1)NC(=O)c1ccccc1O	-1.7	24.4	83.3	61.5*	1.5	62.7*	62.1*
O=C(Nc1ccc2c(c1)nc1n2CCSC1)c1ccccc1	12.2	41.6	68.8	57.4*	-17.6	62.2*	48.9
COc1cccc(-c2nc(CS(=O)(=O)CC(=O)NCCc3ccccc3)c(C)o2)c1	0.0	·	·	·	·	-5.2	·
COc1ccc(C2CC(c3cccs3)=NN2C(=O)c2ccccc2)cc1OC (centres undefined)	1.6	·	·	·	·	1.9	·
CCCn1nnnc1NCc1ccccc1OCc1ccc(F)cc1	1.6	-2.5	104.8	20.6	-2.0	1.3	·
Cc1ccc(NC(CC(=O)c2ccccc2)C(=O)O)cc1Cl (centres undefined)	5.5	·	·	11.1	·	31.3	·
CCOC(=O)C1=C2N(C)c3ccccc3N2CCC1=O	-3.1	-3.6	107.9	2.7	-7.6	-3.6	8.4
CC(C)(C)NC(=O)C(=O)NNC(=O)c1ccccc1Br	0.8	6.9	99.2	2.8	-0.8	-12.3	·
Cc1nc(C(=O)N2CCc3c([nH]c4ccccc34)C2c2ccccn2)cs1 (centres undefined)	-3.4	-4.4	106.6	·	2.9	-3.6	·
Cc1[nH]c2ccccc2c1C(=O)COC(=O)Cn1c(C(F)(F)F)nc2ccccc21	-0.3	2.1	101.5	3.2	2.0	-5.8	·
Cc1ccc(/C=C(\C#N)c2nc3ccccc3[nH]2)s1	-0.7	28.5	81.3	51.0*	-71.2	61.0*	56.9*
Cc1cccc(N2CCN(S(=O)(=O)c3cccs3)CC2)c1C	1.0	·	·	·	·	6.0	·
CCCC(=O)Nc1ccc2c(c1)nc(CN1CCN(C(=O)OCC)CC1)n2CC	4.2	·	·	·	·	29.3	·
CS(=O)c1nc(-c2ccc(Br)cc2)cc(-c2ccccc2)c1C#N (centres undefined)	2.4	-21.9	124.7	71.2*	-15.4	81.0*	73.4*
Cc1nnc(SCCC#N)n(CCC#N)c1=O	-1.2	2.0	103.5	23.2	-3.9	-2.7	·
CCOC(=O)c1c(Nc2ccccc2N)cc(C)nc1C	-1.1	6.2	97.2	-4.2	-3.1	0.0	-26.4
COc1cccc(C(=O)CN(C(=O)c2ccc(Cl)c(Cl)c2)N2C(=O)C3CCCCC3C2=O)c1 (centres undefined)	-1.5	0.1	99.9	7.5	-6.4	-4.6	-7.0
COc1ccc(Cn2c(=O)[nH]c3cc(C(=O)N4CCN(c5ccccc5OC)CC4)ccc3c2=O)cc1	-2.6	·	·	·	·	7.9	·
O=C1c2ccccc2C(=O)N1CCCc1cn(C[C@H]2CC[C@H](Cn3cc(CCCN4C(=O)c5ccccc5C4=O)nn3)O2)nn1	·	·	·	·	·	-9.9	·
Cc1cccc(NC(=S)Nc2cccc(C(F)(F)F)c2)n1	7.2	5.8	93.5	-10.8	-6.7	2.6	·
COc1ccc(-c2cc3ncc(-c4ccccc4)c(N)n3n2)cc1	-2.5	17.3	92.3	40.6	-60.8	61.9*	51.6*
SMILES	HSP90 inh	STAT3 inh	STAT3 activator	PPC-1+TRAIL kill	STAT1 blocker	TRAIL sens C8	PPC-1 tox
Cc1ccc(Oc2nnc(-c3ccccc3)c3ccccc23)cc1	2.4	3.0	99.8	13.5	-2.7	-2.9	·
CCOc1ccc(-c2c(C(=O)N/N=C/c3ccccc3)nnn2-c2nonc2N)cc1	6.1	·	·	7.2	·	-4.2	·
COc1ccccc1OCCNC(=O)CNC(=O)c1ccc2c(c1)OCO2	·	·	·	·	·	8.3	·
CN1CCN(C(=O)c2ccc(COc3ccc(C(C)(C)C)cc3)o2)CC1	4.8	-4.4	108.0	21.7	-22.4	11.1	21.9
O=C(O)c1ccc2c(c1)C(=O)N(CCC1=CCCCC1)C2=O	-3.6	11.4	94.1	-12.4	4.2	-14.2	·
Cn1c(C(=O)Nc2ccc3c(c2)OCO3)cc2sccc21	-6.2	-26.3	126.0	5.7	-101.7	32.3	12.3
O=c1cc(-c2ccccc2)[nH]c2ccc(F)cc12	-3.8	-23.2	117.0	9.9	-7.8	25.9	·
COc1ccc(-c2n(CC(=O)OC3CC(C)CCC3C(C)C)c3ccccc3[n+]2C)cc1 (centres undefined)	-0.1	51.9*	57.5	44.8	56.6*	46.5	52.1*
O=C(NNC(=O)c1cc2ccccc2o1)c1ccc(F)cc1	·	·	·	·	·	2.0	·
CCc1ccc(Nc2n[n+](C)c(-c3ccncc3)s2)cc1	-2.7	·	·	·	·	2.9	·
CCCCCCCCCn1c2c(c(=N)c3c1CCC3)CCCC2	1.5	75.6*	38.5	48.5	52.1*	30.6	49.8
CC(NC(=O)c1ccccc1Cl)C1COc2ccccc2O1 (centres undefined)	-0.1	8.5	96.5	0.5	-10.0	-7.0	-0.1
O=C(N/N=C/c1ccc2nccnc2c1)c1ccccc1O	7.3	·	·	62.8*	·	·	63.3*
C=CCNC(=O)c1ccc([N+](=O)[O-])c(Cl)c1	1.5	4.5	100.3	3.6	0.4	9.5	·
CC(C)(C)c1ccc(C(=O)/C=C2\NC(=O)CS2)cc1	11.4	40.2	70.9	56.0*	-22.9	85.2*	57.0*
COCCN(C(=O)COC(=O)C1CC(=O)N(c2ccc(C)cc2)C1)c1c(N)n(Cc2ccccc2)c(=O)[nH]c1=O (centres undefined)	·	·	·	·	·	-8.3	·
COCCn1c(C)cc(/C=C2/SC(=O)N(C(C)C(=O)OC)C2=O)c1C (centres undefined)	0.7	·	·	53.0*	·	62.6*	43.5
Cc1ccc(N2C(=O)Nc3ccccc3C2(O)C(=O)N2CCN(c3ccccn3)CC2)cc1C (centres undefined)	-2.2	-13.8	112.6	10.8	-11.0	17.7	4.6
C(=N\Nc1nc(-c2ccccn2)nc2ccccc12)/c1ccccc1	-1.4	·	·	69.0*	·	·	73.4*
Cc1ccc(-n2[nH]c(C)c(C=Nc3ccc(S(=O)(=O)Nc4nccs4)cc3)c2=O)cc1	6.9	-12.1	108.8	33.4	-1.9	·	·
O=C(Nc1cccc(C2OCCCO2)c1)c1cccs1	-3.0	2.0	101.6	19.0	-5.2	-1.6	·
NC(=O)C1CCN(c2nc(-c3ccccc3)nc3ccccc23)CC1	-0.1	3.7	100.4	12.2	8.1	-4.2	·

Compound activity: PubChem, several laboratories
